Laboratory results reported in ChEMBL document CHEMBL1124233, “Clofazimine analogues active against a clofazimine-resistant organism” (J Med Chem, 1988).

Legend:
Type in all cases: functional, organism-based
[1] = tested on: Mycolicibacterium smegmatis; assay: 100% inhibition of growth of rifampicin resistant Mycobacterium smegmatis 607 strain in vitro
Procedure, shortened: (§1)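 M. smegmatis ATCC607-derived strains (one of three used, including a dapsone-sensitive one) were grown in modified Kirchner's medium with 0.5% Tween 80, inoculated with 10^5 viable cells. Drugs were added in DMSO (2% final). Roller tubes were incubated at 37 °C for 72 h. Growth was read as spectrophotometric transmission.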

[2] = tested on: Mycolicibacterium smegmatis; assay: Concentration for 100% inhibition of growth of dapsone sensitive Mycobacterium smegmatis 607 strain in vitro; procedure, shortened: as §1
[3] = tested on: Mycolicibacterium smegmatis; assay: 100% inhibition of growth of clofazimine resistant Mycobacterium smegmatis 607 strain in vitro
Procedure, shortened: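 Strain: 20× step-up clofazimine-resistant mutant of M. smegmatis ATCC607. 10^5 viable cells inoculated into modified Kirchner's medium with 0.5% Tween 80. Drugs were added in DMSO (2% final in all tubes). Roller tubes were incubated at 37 °C for 72 h. Growth was read as optical transmission in a spectrophotometer.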

SMILES | Concentration [1] | Concentration [2] | Concentration [3]
CN1CCN(CCC/N=c2\cc3n(-c4ccccc4)c4ccccc4nc-3cc2Nc2ccccc2)CC1 | 0.5 µg/mL | 0.5 µg/mL | 1 µg/mL
OCCN(CCO)CCC/N=c1\cc2n(-c3ccc(Cl)cc3)c3ccccc3nc-2cc1Nc1ccc(Cl)cc1 | 1 µg/mL | 0.6 µg/mL | 3 µg/mL
CCOc1ccc(Nc2cc3nc4ccccc4n(-c4ccc(OCC)cc4)c-3c/c2=N\CC(C)C)cc1 | 4 µg/mL | 4 µg/mL | 100 µg/mL
CCCC/N=c1\cc2n(-c3ccccc3)c3ccccc3nc-2cc1Nc1ccccc1 | 3 µg/mL | 3 µg/mL | 20 µg/mL
c1ccc(Nc2cc3nc4ccccc4n(-c4ccccc4)c-3c/c2=N\CCCN2CCCCC2)cc1 | 0.3 µg/mL | 0.3 µg/mL | 1 µg/mL
OCCC/N=c1\cc2n(-c3ccc(Cl)cc3)c3ccccc3nc-2cc1Nc1ccc(Cl)cc1 | 2 µg/mL | 2 µg/mL | 10 µg/mL
N=c1cc2n(-c3ccccc3)c3ccccc3nc-2cc1Nc1ccccc1 | 8 µg/mL | 3 µg/mL | 12 µg/mL
CC(C)CC/N=c1\cc2n(-c3ccccc3)c3ccc(Cl)cc3nc-2cc1Nc1ccccc1 | 3 µg/mL | 3 µg/mL | 100 µg/mL
CCN(CC)CCC/N=c1\cc2n(-c3ccc(Cl)cc3)c3ccccc3nc-2cc1Nc1ccc(Cl)cc1 | 0.2 µg/mL | 0.2 µg/mL | 1 µg/mL
CC1CCC(/N=c2\cc3n(-c4ccc(Cl)cc4)c4ccccc4nc-3cc2Nc2ccc(Cl)cc2)CC1 (stereo unspecified) | 7.5 µg/mL | 7.5 µg/mL | 25 µg/mL
CCC(CO)/N=c1\cc2n(-c3ccc(Cl)cc3)c3ccccc3nc-2cc1Nc1ccc(Cl)cc1 (stereo unspecified) | 10 µg/mL | 2 µg/mL | 100 µg/mL
C/N=c1\cc2n(-c3ccc(Cl)cc3)c3ccccc3nc-2cc1Nc1ccc(Cl)cc1 | 2 µg/mL | 2 µg/mL | 100 µg/mL
NCCCCC/N=c1\cc2n(-c3ccc(Cl)cc3)c3ccccc3nc-2cc1Nc1ccc(Cl)cc1 | 0.3 µg/mL | 0.2 µg/mL | 0.5 µg/mL
COC(C/N=c1\cc2n(-c3ccccc3)c3ccccc3nc-2cc1Nc1ccccc1)OC | 4 µg/mL | 4 µg/mL | 100 µg/mL
CC(C)/N=c1\cc2n(-c3ccccc3)c3ccccc3nc-2cc1Nc1ccccc1 | 3 µg/mL | 2 µg/mL | 100 µg/mL
CCN1CCCC(/N=c2\cc3n(-c4ccc(Cl)cc4)c4ccccc4nc-3cc2Nc2ccc(Cl)cc2)C1 (stereo unspecified) | 0.5 µg/mL | 0.5 µg/mL | 8 µg/mL
CCN(CC)CCCC(C)/N=c1\cc2n(-c3ccc(Cl)cc3)c3ccccc3nc-2cc1Nc1ccc(Cl)cc1 (stereo unspecified) | 0.2 µg/mL | 0.2 µg/mL | 2 µg/mL
Clc1ccc(Nc2cc3nc4ccccc4n(-c4ccc(Cl)cc4)c-3c/c2=N\C2CCCC2)cc1 | 3 µg/mL | 3 µg/mL | 20 µg/mL
CCCC/N=c1\cc2n(-c3ccccc3)c3ccc(Cl)cc3nc-2cc1Nc1ccccc1 | 3 µg/mL | 2 µg/mL | 100 µg/mL
COC(C/N=c1\cc2n(-c3ccc(Cl)cc3)c3ccccc3nc-2cc1Nc1ccc(Cl)cc1)OC | 5 µg/mL | 4 µg/mL | 60 µg/mL
Clc1ccc(Nc2cc3nc4ccccc4n(-c4ccc(Cl)cc4)c-3c/c2=N\C2CCCCC2)cc1 | 1 µg/mL | 2 µg/mL | 20 µg/mL

SMILES | Concentration [1] | Concentration [2] | Concentration [3]
CN1CCN(CCC/N=c2\cc3n(-c4ccc(Cl)cc4)c4ccccc4nc-3cc2Nc2ccc(Cl)cc2)CC1 | 0.3 µg/mL | 0.3 µg/mL | 1 µg/mL
CC(CN(C)C)/N=c1\cc2n(-c3ccc(Cl)cc3)c3ccccc3nc-2cc1Nc1ccc(Cl)cc1 (stereo unspecified) | 1.2 µg/mL | 0.8 µg/mL | 16 µg/mL
O=C1CCCN1CCC/N=c1\cc2n(-c3ccc(Cl)cc3)c3ccccc3nc-2cc1Nc1ccc(Cl)cc1 | 2 µg/mL | 2 µg/mL | 20 µg/mL
c1ccc(Nc2cc3nc4ccccc4n(-c4ccccc4)c-3c/c2=N\C2CCCCCC2)cc1 | 2 µg/mL | 2 µg/mL | 20 µg/mL
OCCNCC/N=c1\cc2n(-c3ccc(Cl)cc3)c3ccccc3nc-2cc1Nc1ccc(Cl)cc1 | 8 µg/mL | 8 µg/mL | 20 µg/mL
CCN(CC)CC/N=c1\cc2n(-c3ccccc3)c3ccc(Cl)cc3nc-2cc1Nc1ccccc1 | 2 µg/mL | 1 µg/mL | 30 µg/mL
Clc1ccc(Nc2cc3nc4ccccc4n(-c4ccc(Cl)cc4)c-3c/c2=N\CCN2CCOCC2)cc1 | 1 µg/mL | 1 µg/mL | 20 µg/mL
Cc1ccc(Nc2cc3nc4ccccc4n(-c4ccc(C)cc4)c-3c/c2=N\CCO)cc1 | 8 µg/mL | 4 µg/mL | 12 µg/mL
CCC/N=c1\cc2n(-c3ccc(Cl)cc3)c3ccccc3nc-2cc1Nc1ccc(Cl)cc1 | 3 µg/mL | 3 µg/mL | 100 µg/mL
CCNCCC/N=c1\cc2n(-c3ccc(Cl)cc3)c3ccccc3nc-2cc1Nc1ccc(Cl)cc1 | 0.2 µg/mL | 0.2 µg/mL | 1 µg/mL
Clc1ccc(Nc2cc3nc4ccccc4n(-c4ccc(Cl)cc4)c-3c/c2=N\CCCNC2CCCCC2)cc1 | 0.2 µg/mL | 0.2 µg/mL | 1 µg/mL
Clc1ccc(Nc2cc3nc4ccccc4n(-c4ccc(Cl)cc4)c-3c/c2=N\CCN2CCCCC2)cc1 | 0.5 µg/mL | 0.4 µg/mL | 10 µg/mL
OCCNCC/N=c1\cc2n(-c3ccccc3)c3ccc(Cl)cc3nc-2cc1Nc1ccccc1 | 10 µg/mL | 5 µg/mL | 20 µg/mL
CC(C)CC/N=c1\cc2n(-c3ccc(Cl)cc3)c3ccccc3nc-2cc1Nc1ccc(Cl)cc1 | 3 µg/mL | 2 µg/mL | 80 µg/mL
CCN1CCCC1C/N=c1\cc2n(-c3ccccc3)c3ccccc3nc-2cc1Nc1ccccc1 (stereo unspecified) | 0.4 µg/mL | 0.5 µg/mL | 6 µg/mL
c1ccc(Nc2cc3nc4ccccc4n(-c4ccccc4)c-3c/c2=N\CCCN2CCCC2)cc1 | 0.2 µg/mL | 0.2 µg/mL | 0.6 µg/mL
NCCC/N=c1\cc2n(-c3ccc(Cl)cc3)c3ccccc3nc-2cc1Nc1ccc(Cl)cc1 | 0.4 µg/mL | 0.3 µg/mL | 1 µg/mL
Clc1ccc(Nc2cc3nc4ccccc4n(-c4ccc(Cl)cc4)c-3c/c2=N\CCN2CCCC2)cc1 | 0.5 µg/mL | 0.5 µg/mL | 10 µg/mL
CC(C)C/N=c1\cc2n(-c3ccccc3)c3ccc(Cl)cc3nc-2cc1Nc1ccccc1 | 3 µg/mL | 2 µg/mL | 100 µg/mL
O=C1CCCN1CC/N=c1\cc2n(-c3ccc(Cl)cc3)c3ccccc3nc-2cc1Nc1ccc(Cl)cc1 | 1.6 µg/mL | 1 µg/mL | 20 µg/mL
CC1CCC(/N=c2\cc3n(-c4ccccc4)c4ccccc4nc-3cc2Nc2ccccc2)CC1 (stereo unspecified) | 8 µg/mL | 6 µg/mL | 100 µg/mL
